From PubChem
OX1R antag-1 – blocks the human orexin 1 receptor; inhibition, % at 6.6 µM; 1.8% of 330,000 active; OX1R-expressing cells, FRET antagonist read-out; in the data active means inhibition mostly above about 38%, no sharp cut-off; inactive means mostly below about 40%;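 further: 0% = agonist challenge alone and 100% = reference antagonist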
OXTR agonist – human OXTR agonism | P30559 | CHO-OTR cells, Fluo-8 calcium fluorescence; normalized: DMSO 0%, oxytocin 100% | activation, % at 3 µM | 0.32% of 320,000 active | AID 2435;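 active means activation above the mean of all tested compounds plus 3 SD, cutoff set per screening run, cut at about 20% in these data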;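 further: peak over basal fluorescence ratio from a 100 s FLIPR kinetic read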
V1R ag counter – activates human V1a receptor in oxytocin agonist counter-screen; activation, % at 3 µM; AID 2797; CHO-V1R cells, Fluo-8 calcium fluorescence, agonist mode; 0% DMSO, 100% 3 nM vasopressin; 0.25% of 320,000 active; P37288;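 active means activation above the mean activation of all tested compounds plus 3 SD, per screening run, cut at about 20% in these data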;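 further: signal is peak over basal fluorescence ratio across a 100 second FLIPR read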
Target sequence (P37288 whole entry, looked up): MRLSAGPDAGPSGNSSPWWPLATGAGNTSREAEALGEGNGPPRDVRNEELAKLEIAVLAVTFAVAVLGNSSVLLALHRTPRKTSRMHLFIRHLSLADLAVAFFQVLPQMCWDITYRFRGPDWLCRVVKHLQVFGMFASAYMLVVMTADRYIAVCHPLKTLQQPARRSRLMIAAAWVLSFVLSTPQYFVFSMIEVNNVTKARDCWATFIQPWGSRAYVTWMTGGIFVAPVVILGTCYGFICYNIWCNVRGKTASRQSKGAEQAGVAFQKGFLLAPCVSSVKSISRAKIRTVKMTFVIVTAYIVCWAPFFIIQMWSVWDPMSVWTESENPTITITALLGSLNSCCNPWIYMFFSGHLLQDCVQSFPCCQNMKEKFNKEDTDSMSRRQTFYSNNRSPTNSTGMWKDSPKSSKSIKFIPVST
CHO parental Ca – counter-screen: ATP calcium response change in parental CHO cells; parental CHO-K1, ATP-induced calcium, Fluo-8 fluorescence; inhibition, % at 5.6 µM; 0.63% of 330,000 active; AID 463079;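 active means inhibition above that plate's mean sample inhibition plus 3 SD, cut at about 26% in these data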;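 further: 0% = ATP-challenged DMSO wells and 100% = DMSO wells without ATP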
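Test system: untransfected parental CHO cell line; also added: ATP stimulus; dosing: 5.6 µM, single dose; signal: calcium-sensitive Fluo-8 fluorescence; measure: percent inhibition of ATP-evoked calcium rise, normalized to controls; benchmarks: low control ATP plus DMSO, high control DMSO only; replication: one well per compound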
OX1R antag-2 – antagonists of human orexin 1 receptor. O43613. CHO/OX1R cells, Fluo-8 calcium fluorescence, orexin A. inhibition, % at 5 µM. 0.43% of 330,000 active. AID 434989;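 active means inhibition above its plate's threshold, mean inhibition of all tested compounds on the plate plus 3 SD, cut at about 37% in these data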;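 further: 0% = orexin A challenge wells and 100% = SB-334867-A antagonist wells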
OXTR potentiate – human OXTR potentiation; P30559; CHO-OTR cells, Fluo-8 calcium fluorescence, potentiator mode; 0% = oxytocin EC15, 100% = EC100; activation, % at 3 µM; 0.061% of 320,000 active; AID 2445;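 active means activation above that plate's cutoff, the mean activation of tested compounds plus 3 SD, cut at about 6.6% in these data, passing the limit was not always enough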;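 further: 100% uses oxytocin at 75 nM as the full agonist control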
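Assay system: CHO-OTR cells, human receptor / Also added: oxytocin at about EC15, sub-maximal agonist stimulus / Dosing: single dose, 3.0 µM nominal final compound concentration / Incubation: 6 min pre-incubation, 100 s read / Technique: Fluo-8 calcium dye fluorescence / Read-out: % activation vs EC15 and EC100 oxytocin / Benchmarks: EC15 oxytocin low, 75 nM oxytocin high / Replicates: singlicate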
Active calls of the source: *. Most compounds without a hit are left out; they make up all but 2.7% or so of the library.

How did Cc1ccccc1OCCSc1nc2ccccc2n1CCC(=O)O do in these assays?
OX1R antag-1: 74*; OXTR agonist: 3; V1R ag counter: 0; CHO parental Ca: -11; OX1R antag-2: 34; OXTR potentiate: -11

How did Cc1ccc2[nH]c(O)c(N=NC(=O)c3ccc(NS(=O)(=O)c4cccs4)cc3)c2c1 do in these assays?
OX1R antag-1: 19; OXTR agonist: 0; V1R ag counter: 0; CHO parental Ca: -4; OX1R antag-2: -7; OXTR potentiate: 0

Results for CN=c1c([N+](=O)[O-])nn(-c2ccc3c(c2)OCCO3)n1O ?
OX1R antag-1: 62*; OXTR agonist: -1; V1R ag counter: 1; CHO parental Ca: -2; OX1R antag-2: -19; OXTR potentiate: -10

What do the screens show for `Cc1cc(Br)cc(Br)c1OCC(=O)NNC(=O)Nc1ccccc1`?
OX1R antag-1: 4; OXTR agonist: -2; V1R ag counter: 0; CHO parental Ca: -20; OX1R antag-2: -24; OXTR potentiate: -4

Results for C[C@@H](C(=O)Nc1ccc2ccccc2c1)[C@H]1C[C@]1(C)[C@H](NC(=O)c1cnccn1)c1ccccc1 ?
OX1R antag-1: 69*; OXTR agonist: 0; V1R ag counter: 2; CHO parental Ca: -28; OX1R antag-2: 27; OXTR potentiate: -16

What do the screens show for `CCCCCCCCCC(=O)O`?
OX1R antag-1: 9; OXTR agonist: 2; V1R ag counter: 1; CHO parental Ca: -12; OX1R antag-2: -7; OXTR potentiate: 0

What do the screens show for `O=c1c2c([N+](=O)[O-])cc([N+](=O)[O-])cc2nc2ccccn12`?
OX1R antag-1: 73*; OXTR agonist: 0; V1R ag counter: -1; CHO parental Ca: -5; OX1R antag-2: 3; OXTR potentiate: -2

Results for COC(=O)c1sccc1NC(=O)Nc1cccc(C)c1 ?
OX1R antag-1: 35; OXTR agonist: -2; V1R ag counter: -1; CHO parental Ca: -29; OX1R antag-2: -26; OXTR potentiate: -1

How did Cc1ccc(C(=O)Nc2nccs2)cc1 do in these assays?
OX1R antag-1: 25; OXTR agonist: 0; V1R ag counter: 0; CHO parental Ca: -13; OX1R antag-2: -11; OXTR potentiate: 3

Results for CN1CCN(S(=O)(=O)c2ccc([N+](=O)[O-])cc2)CC1 ?
OX1R antag-1: 31*; OXTR agonist: 1; V1R ag counter: 0; CHO parental Ca: 0; OX1R antag-2: -3; OXTR potentiate: -8

How did CC(C)N(CCn1c(SCC(=O)Nc2cccnc2Cl)nc2ccccc2c1=O)C(C)C do in these assays?
OX1R antag-1: 5; OXTR agonist: 14; V1R ag counter: 15; CHO parental Ca: -8; OX1R antag-2: -10; OXTR potentiate: -3

Results for CCOC(=O)c1c(CSc2ccccc2)n(C)c2cc(Br)c(OCC(O)CNC(CO)(CO)CO)cc12 (stereo unspecified) ?
OX1R antag-1: 13; OXTR agonist: -1; V1R ag counter: 1; CHO parental Ca: 90*; OX1R antag-2: 45; OXTR potentiate: 1

How did CN(CCO)c1cc(N2CCCCC2)c2nonc2c1[N+](=O)[O-] do in these assays?
OX1R antag-1: 47; OXTR agonist: -2; V1R ag counter: -1; CHO parental Ca: -7; OX1R antag-2: -5; OXTR potentiate: -9

How did COc1ccc(Cl)cc1NS(=O)(=O)c1c(C)[nH]c(C)c1C(=O)N1CCCCC1 do in these assays?
OX1R antag-1: 49*; OXTR agonist: 3; V1R ag counter: 2; CHO parental Ca: -26; OX1R antag-2: 12; OXTR potentiate: 0

Results for O=C(Cn1nc(C(=O)O)c2ccccc2c1=O)Nc1cccc(S(=O)(=O)N2CCCCC2)c1 ?
OX1R antag-1: 28; OXTR agonist: 4; V1R ag counter: 7; CHO parental Ca: 25; OX1R antag-2: 60*; OXTR potentiate: -10

How did CCOC(=O)C1CCN(C(=O)COc2ccc(Br)cc2Br)CC1 do in these assays?
OX1R antag-1: 16; OXTR agonist: 1; V1R ag counter: -1; CHO parental Ca: -6; OX1R antag-2: -24; OXTR potentiate: -4

Results for O=C(c1ccco1)N1CCN(c2ncnc3c2oc2ccccc23)CC1 ?
OX1R antag-1: 74*; OXTR agonist: 8; V1R ag counter: 8; CHO parental Ca: -14; OX1R antag-2: 0; OXTR potentiate: -18
